From ChEMBL document CHEMBL1143008, “Synthesis and biological evaluation of chiral alpha-aminoanilides with central antinociceptive activity” (2007)

Tests used:
Assay type in all cases: functional
Mus musculus [1] = experiment: Antinociceptive activity in sc dosed Swiss Albino mouse by hotplate test
Outline: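 Male Swiss albino mice (23-30 g), s.c. dosing. Paw-licking latency on a 52.5 ± 0.1 °C hot plate, read before and up to 60 min after dosing. Mice outside 12-18 s at pretest were excluded; cutoff was 45 s. […] was fitted from the dose-response data with a constrained four-parameter logistic model.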

Mus musculus [2] = experiment: Antinociceptive effect in atropine treated Swiss Albino mouse assessed as licking latency at 50 mg/kg, sc by hotplate test; details: route subcutaneous
Outline: (§1)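 Antagonist pretreatment before s.c. test compound in male Swiss albino mice: atropine 5 mg/kg i.p., or hemicholinium-3 1 µg per mouse i.c.v. The i.c.v. dose was 5 µL in isotonic saline under ether anaesthesia. Paw-licking latency on a 52.5 °C hot plate was read at each compound's time of maximum effect, compared with saline-saline mice. Cutoff was 45 s.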

Mus musculus [3] = experiment: Antinociceptive effect in Swiss Albino mouse assessed as licking latency at 50 mg/kg, sc after 15 mins by hotplate test; details: route subcutaneous
Outline: (§2)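 Hot-plate test at 52.5 ± 0.1 °C in male Swiss albino mice (23-30 g) after s.c. dosing. The endpoint was fore- or hind-paw licking, timed before and at intervals up to 60 min. Mice scoring below 12 or above 18 s at pretest were rejected, with a 45 s cutoff. Mean ± SEM.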

Mus musculus [4] = experiment: Antinociceptive effect in Swiss Albino mouse assessed as licking latency at 10 mg/kg, sc after 15 mins by hotplate test; details: route subcutaneous
Mus musculus [5] = experiment: Effect on motor coordination in Swiss Albino mouse assessed as number of falls from rotarod at 30 mg/kg after 15 mins relative to CMC
Outline: (§3)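 Motor coordination of male Swiss albino mice on the rota-rod, counted as number of falls, before dosing and 15, 30 and 45 min after. Each value is the mean of 6-8 mice, compared with vehicle-treated controls.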

Mus musculus [6] = experiment: Antinociceptive effect in atropine treated Swiss Albino mouse assessed as licking latency at 30 mg/kg, sc by hotplate test; details: route subcutaneous; outline: as §1
Mus musculus [7] = experiment: Effect on motor coordination in Swiss Albino mouse assessed as number of falls from rotarod at 30 mg/kg after 30 mins relative to CMC; outline: as §3
Mus musculus [8] = experiment: Effect on motor coordination in Swiss Albino mouse assessed as number of falls from rotarod at 30 mg/kg after 45 mins relative to CMC; outline: as §3
Mus musculus [9] = experiment: Antinociceptive effect in Swiss Albino mouse assessed as licking latency at 30 mg/kg, sc after 15 mins by hotplate test; details: route subcutaneous; outline: as §2
Mus musculus [10] = experiment: Antinociceptive effect in Swiss Albino mouse assessed as licking latency at 15 mg/kg, sc after 15 mins by hotplate test; details: route subcutaneous; outline: as §2
Mus musculus [11] = experiment: Effect on motor coordination in Swiss Albino mouse assessed as number of falls from rotarod at 50 mg/kg after 45 mins relative to CMC; outline: as §3
Mus musculus [12] = experiment: Effect on motor coordination in Swiss Albino mouse assessed as number of falls from rotarod at 50 mg/kg after 30 mins relative to CMC; outline: as §3
Mus musculus [13] = experiment: Effect on motor coordination in Swiss Albino mouse assessed as number of falls from rotarod at 50 mg/kg after 15 mins relative to CMC; outline: as §3
Mus musculus [14] = experiment: Antinociceptive effect in atropine treated Swiss Albino mouse assessed as licking latency at 10 mg/kg, sc by hotplate test; details: route subcutaneous; outline: as §1
Mus musculus [15] = experiment: (§4) Antinociceptive effect in Swiss Albino mouse assessed as licking latency at 5 mg/kg, sc after 15 mins by hotplate test; details: route subcutaneous
Mus musculus [16] = experiment: Antinociceptive effect in Swiss Albino mouse assessed as licking latency at 1 mg/kg, sc after 60 mins by hotplate test; details: route subcutaneous
Outline: (§5)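 Male Swiss albino mice (23-30 g) got 1, 5 or 10 mg/kg s.c. or saline. Fore- or hind-paw licking latency on a 52.5 ± 0.1 °C plate was taken before dosing and at 15, 30, 45 and 60 min. Pretest range was 12-18 s (others rejected) with a 45 s cutoff. Each value is the mean of at least 10 mice; mean ± SEM.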

Mus musculus [17] = experiment: Antinociceptive effect in Swiss Albino mouse assessed as licking latency at 1 mg/kg, sc after 30 mins by hotplate test; details: route subcutaneous; outline: as §5
Mus musculus [18] = experiment: Antinociceptive effect in Swiss Albino mouse assessed as licking latency at 5 mg/kg, sc after 30 mins by hotplate test; details: route subcutaneous; outline: as §5
Mus musculus [19] = experiment: Antinociceptive effect in hemicolinium-3 treated Swiss Albino mouse assessed as licking latency at 10 mg/kg, sc by hotplate test; details: route subcutaneous; outline: as §1
Mus musculus [20] = experiment: Antinociceptive effect in Swiss Albino mouse assessed as licking latency at 1 mg/kg, sc after 15 mins by hotplate test; details: route subcutaneous; outline: as §5
Mus musculus [21] = experiment: Antinociceptive effect in Swiss Albino mouse assessed as licking latency at 1 mg/kg, sc after 45 mins by hotplate test; details: route subcutaneous; outline: as §5
Mus musculus [22] = experiment: Antinociceptive effect in Swiss Albino mouse assessed as licking latency at 10 mg/kg, sc after 60 mins by hotplate test; details: route subcutaneous; outline: as §5
Mus musculus [23] = experiment: Effect on motor coordination in Swiss Albino mouse assessed as number of falls from rotarod at 10 mg/kg after 45 mins relative to CMC; outline: as §3
Mus musculus [24] = experiment: Effect on motor coordination in Swiss Albino mouse assessed as number of falls from rotarod at 10 mg/kg after 15 mins relative to CMC; outline: as §3
Mus musculus [25] = experiment: as §4; details: route subcutaneous; outline: as §5; remark: listed apart in the source
Mus musculus [26] = experiment: Antinociceptive effect in Swiss Albino mouse assessed as licking latency at 5 mg/kg, sc after 45 mins by hotplate test; details: route subcutaneous; outline: as §5
Mus musculus [27] = experiment: Antinociceptive effect in Swiss Albino mouse assessed as licking latency at 10 mg/kg, sc after 30 mins by hotplate test; details: route subcutaneous; outline: as §5
Mus musculus [28] = experiment: Antinociceptive effect in Swiss Albino mouse assessed as licking latency at 10 mg/kg, sc after 45 mins by hotplate test; details: route subcutaneous; outline: as §5
Mus musculus [29] = experiment: Antinociceptive effect in Swiss Albino mouse assessed as licking latency at 5 mg/kg, sc after 60 mins by hotplate test; details: route subcutaneous; outline: as §5
Mus musculus [30] = experiment: Effect on motor coordination in Swiss Albino mouse assessed as number of falls from rotarod at 10 mg/kg after 30 mins relative to CMC; outline: as §3
Mus musculus [31] = experiment: Antinociceptive effect in Swiss Albino mouse assessed as licking latency at 20 mg/kg, sc after 15 mins by hotplate test; details: route subcutaneous; outline: as §2
Mus musculus [32] = experiment: Antinociceptive effect in Swiss Albino mouse assessed as licking latency at 40 mg/kg, sc after 15 mins by hotplate test; details: route subcutaneous; outline: as §2
Mus musculus [33] = experiment: Antinociceptive effect in hemicolinium-3 treated Swiss Albino mouse assessed as licking latency at 50 mg/kg, sc by hotplate test; details: route subcutaneous; outline: as §1

Cc1cc(Cl)ccc1NC(=O)[C@H](C)N
ED50 (Mus musculus [1]): 41.3 mg/kg
Activity (Mus musculus [2]): 20.5 s
Activity (Mus musculus [3]): 21.1 s

Cc1cccc(C)c1N(C)C(=O)[C@@H](N)C(C)C
Activity (Mus musculus [4]): 13.6 s

Cc1cc(Cl)cc(C)c1NC(=O)[C@H](C)N
Activity (Mus musculus [5]): 1.4
Activity (Mus musculus [6]): 26.6 s
ED50 (Mus musculus [1]): 25.5 mg/kg
Activity (Mus musculus [7]): 1.2
Activity (Mus musculus [8]): 1
Activity (Mus musculus [9]): 25.1 s

Cc1ccccc1NC(=O)[C@H](C)N
Activity (Mus musculus [10]): 16.2 s

Cc1cccc(C)c1NC(=S)[C@H](C)N
Activity (Mus musculus [3]): 18.6 s

Cc1cc(Cl)ccc1NC(=O)[C@@H](C)N
ED50 (Mus musculus [1]): 39.2 mg/kg
Activity (Mus musculus [11]): 0.8
Activity (Mus musculus [12]): 1.1
Activity (Mus musculus [2]): 25 s
Activity (Mus musculus [3]): 25.5 s
Activity (Mus musculus [13]): 1.5

Cc1cccc(C)c1NC(=O)[C@@H](N)CC(C)C
Activity (Mus musculus [14]): 20.7 s
ED50 (Mus musculus [1]): 6.8 mg/kg
Activity (Mus musculus [4]): 21.3 s

Cc1cccc(C)c1NC(=S)[C@@H](C)N
Activity (Mus musculus [3]): 18.8 s

Cc1cc(Cl)cc(C)c1NC(=O)[C@@H](C)N
Activity (Mus musculus [6]): 23.7 s
ED50 (Mus musculus [1]): 17.8 mg/kg
Activity (Mus musculus [9]): 23.2 s

Cc1ccccc1NC(=O)[C@@H](C)N
Activity (Mus musculus [4]): 17.1 s

Cc1cc(Cl)cc(C)c1NC(=O)[C@H](N)C(C)C
Activity (Mus musculus [3]): 17 s

C[C@H](N)C(=O)Nc1ccc(Cl)cc1
Activity (Mus musculus [15]): 15.8 s

Cc1cc(Cl)cc(C)c1NC(=O)[C@@H](N)C(C)C
Activity (Mus musculus [3]): 17.2 s

Cc1cccc(C)c1NC(=O)[C@H](N)C(C)C
Activity (Mus musculus [16]): 14.5 s
Activity (Mus musculus [17]): 17.2 s
Activity (Mus musculus [18]): 20.6 s
Activity (Mus musculus [19]): 17.5 s
Activity (Mus musculus [20]): 16.5 s
Activity (Mus musculus [14]): 16.9 s
ED50 (Mus musculus [1]): 5.7 mg/kg
Activity (Mus musculus [21]): 15.3 s
Activity (Mus musculus [4]): 30.3 s
Activity (Mus musculus [22]): 15.1 s
Activity (Mus musculus [23]): 0.9
Activity (Mus musculus [24]): 2.3
Activity (Mus musculus [25]): 23.7 s
Activity (Mus musculus [26]): 17.1 s
Activity (Mus musculus [27]): 23.6 s
Activity (Mus musculus [28]): 18.5 s
Activity (Mus musculus [29]): 14.9 s
Activity (Mus musculus [30]): 1.2

Cc1cccc(C)c1NC(=O)[C@H](N)CC(C)C
Activity (Mus musculus [14]): 23.9 s
ED50 (Mus musculus [1]): 6.6 mg/kg
Activity (Mus musculus [4]): 20.7 s
Activity (Mus musculus [23]): 0.8
Activity (Mus musculus [24]): 2.2
Activity (Mus musculus [30]): 1.5

Cc1cc(Cl)ccc1NC(=O)[C@H](N)C(C)C
Activity (Mus musculus [5]): 1.5
Activity (Mus musculus [6]): 26.4 s
ED50 (Mus musculus [1]): 19.6 mg/kg
Activity (Mus musculus [7]): 1.3
Activity (Mus musculus [8]): 0.8
Activity (Mus musculus [9]): 27.9 s

Cc1cccc(C)c1NC(=O)[C@H](C)N [S-TOCAINIDE]
Activity (Mus musculus [3]): 14.3 s

C[C@@H](N)C(=O)Nc1ccc(Cl)cc1
Activity (Mus musculus [15]): 17.3 s

Cc1cccc(C)c1N(C)C(=O)[C@H](N)C(C)C
Activity (Mus musculus [31]): 13.6 s

Cc1cccc(C)c1NC(=O)[C@@H](N)C(C)C
Activity (Mus musculus [4]): 15.8 s

Cc1cc(Cl)ccc1NC(=O)[C@@H](N)C(C)C
ED50 (Mus musculus [1]): 25.9 mg/kg
Activity (Mus musculus [32]): 19.9 s

Cc1cccc(C)c1NC(=O)[C@@H](C)N [(R)-TOCAINIDE]
Activity (Mus musculus [33]): 18.6 s
ED50 (Mus musculus [1]): 33.6 mg/kg
Activity (Mus musculus [11]): 0.9
Activity (Mus musculus [12]): 1.4
Activity (Mus musculus [2]): 17.5 s
Activity (Mus musculus [3]): 26.5 s
Activity (Mus musculus [13]): 1.7
